Reference: ChEMBL document CHEMBL3779840, “Discovery of 2-((3-Amino-4-methylphenyl)amino)-N-(2-methyl-5-(3-(trifluoromethyl)benzamido)phenyl)-4-(methylamino)pyrimidine-5-carboxamide (CHMFL-ABL-053) as a Potent, Selective, and Orally Available BCR-ABL/SRC/p38 Kinase Inhibitor for Chronic Myeloid Leukemia” (J Med Chem, 2016)
Active and inactive are the calls of the source. The rule behind the calls is not given here.

How the values were obtained:
[1] = Antiproliferative activity against mouse BA/F3 cells assessed as cell viability after 72 hrs by CellTiter-Glo or CCK-8 assay; type: cell-based, BaF3
[2] = target: T1, Epithelial discoidin domain-containing receptor 1 (Homo sapiens, UniProt Q08345); assay: Inhibition of GST-tagged human DDR1 (440 to 876 residues) expressed in Baculovirus expression system
T1 sequence (Q08345 whole entry, the tested form may be a part): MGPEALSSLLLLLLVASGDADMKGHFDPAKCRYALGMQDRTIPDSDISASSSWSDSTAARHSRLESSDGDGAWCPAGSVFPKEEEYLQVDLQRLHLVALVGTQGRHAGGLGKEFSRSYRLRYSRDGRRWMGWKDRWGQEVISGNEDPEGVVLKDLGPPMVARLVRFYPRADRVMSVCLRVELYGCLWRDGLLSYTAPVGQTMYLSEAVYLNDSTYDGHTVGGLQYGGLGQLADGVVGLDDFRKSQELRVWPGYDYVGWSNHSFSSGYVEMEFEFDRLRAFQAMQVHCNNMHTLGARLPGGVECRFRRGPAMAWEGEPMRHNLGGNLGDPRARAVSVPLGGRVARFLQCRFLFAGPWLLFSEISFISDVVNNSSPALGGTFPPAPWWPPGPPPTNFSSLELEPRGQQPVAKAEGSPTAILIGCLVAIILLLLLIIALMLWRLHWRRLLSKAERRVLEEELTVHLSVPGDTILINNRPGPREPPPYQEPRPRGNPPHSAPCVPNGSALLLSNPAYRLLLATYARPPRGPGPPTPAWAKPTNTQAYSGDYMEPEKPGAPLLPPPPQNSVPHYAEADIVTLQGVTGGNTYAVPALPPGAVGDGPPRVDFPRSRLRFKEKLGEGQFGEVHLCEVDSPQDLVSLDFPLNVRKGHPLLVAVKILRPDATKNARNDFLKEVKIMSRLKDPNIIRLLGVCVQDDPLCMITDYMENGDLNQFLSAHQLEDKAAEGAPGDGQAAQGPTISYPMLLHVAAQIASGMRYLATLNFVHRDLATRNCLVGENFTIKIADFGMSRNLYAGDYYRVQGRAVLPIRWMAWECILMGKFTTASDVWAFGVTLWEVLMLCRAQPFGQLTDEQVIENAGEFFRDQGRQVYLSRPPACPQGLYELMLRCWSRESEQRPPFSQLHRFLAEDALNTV

[3] = target: T2, Proto-oncogene tyrosine-protein kinase Src (Homo sapiens, UniProt P12931); assay: Inhibition of full length recombinant human C-terminal His-tagged SRC expressed in Baculovirus expression system
T2 sequence (P12931 2-536 limits assumed): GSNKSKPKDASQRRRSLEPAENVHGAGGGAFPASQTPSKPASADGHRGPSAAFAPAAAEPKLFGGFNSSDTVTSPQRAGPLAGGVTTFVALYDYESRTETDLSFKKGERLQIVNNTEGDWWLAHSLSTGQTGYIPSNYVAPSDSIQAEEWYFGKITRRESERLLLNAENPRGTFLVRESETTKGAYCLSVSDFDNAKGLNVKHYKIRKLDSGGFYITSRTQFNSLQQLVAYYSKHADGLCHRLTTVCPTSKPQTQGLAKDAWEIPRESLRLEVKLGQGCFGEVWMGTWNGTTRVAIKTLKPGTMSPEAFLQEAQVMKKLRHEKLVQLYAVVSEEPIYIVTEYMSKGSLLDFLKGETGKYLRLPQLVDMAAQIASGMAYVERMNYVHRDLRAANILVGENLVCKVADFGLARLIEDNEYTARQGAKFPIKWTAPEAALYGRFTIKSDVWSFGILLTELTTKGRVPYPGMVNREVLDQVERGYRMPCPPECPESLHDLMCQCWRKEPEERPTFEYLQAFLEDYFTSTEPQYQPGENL
How it was run: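 IC50 values were determined with the Invitrogen SelectScreen biochemical kinase assay.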

[4] = Antiproliferative activity against human KU812 cells assessed as cell viability after 72 hrs by CellTiter-Glo or CCK-8 assay; type: functional; conditions: KU812, 72 h
[5] = Antiproliferative activity against human MOLM14 cells assessed as cell viability after 72 hrs by CellTiter-Glo or CCK-8 assay; type: functional; conditions: MOLM-14, 72 h
MV4-11 = assay: Antiproliferative activity against human MV4-11 cells assessed as cell viability after 72 hrs by CellTiter-Glo or CCK-8 assay; type: functional; conditions: MV4-11, 72 h
[6] = Antiproliferative activity against human MEG01 cells assessed as cell viability after 72 hrs by CellTiter-Glo or CCK-8 assay; type: functional; conditions: MEG-01, 72 h
HEL = assay: Antiproliferative activity against human HEL cells assessed as cell viability after 72 hrs by CellTiter-Glo or CCK-8 assay; type: functional
[7] = Antiproliferative activity against […] CHL cells assessed as cell viability after 72 hrs by CellTiter-Glo or CCK-8 assay; type: cell-based, Cricetulus griseus; conditions: chinese hamster
[8] = target: T3, Bcr/Abl fusion protein (Homo sapiens) (UniProt P00519+P11274); assay: Inhibition of BCR/ABL autophosphorylation at Y245 site in human KU812 cells at 300 nM after 1 hr by immunoblotting method; type: cell-based
T3 sequence (P00519 whole entry, looked up, the tested form may be a part): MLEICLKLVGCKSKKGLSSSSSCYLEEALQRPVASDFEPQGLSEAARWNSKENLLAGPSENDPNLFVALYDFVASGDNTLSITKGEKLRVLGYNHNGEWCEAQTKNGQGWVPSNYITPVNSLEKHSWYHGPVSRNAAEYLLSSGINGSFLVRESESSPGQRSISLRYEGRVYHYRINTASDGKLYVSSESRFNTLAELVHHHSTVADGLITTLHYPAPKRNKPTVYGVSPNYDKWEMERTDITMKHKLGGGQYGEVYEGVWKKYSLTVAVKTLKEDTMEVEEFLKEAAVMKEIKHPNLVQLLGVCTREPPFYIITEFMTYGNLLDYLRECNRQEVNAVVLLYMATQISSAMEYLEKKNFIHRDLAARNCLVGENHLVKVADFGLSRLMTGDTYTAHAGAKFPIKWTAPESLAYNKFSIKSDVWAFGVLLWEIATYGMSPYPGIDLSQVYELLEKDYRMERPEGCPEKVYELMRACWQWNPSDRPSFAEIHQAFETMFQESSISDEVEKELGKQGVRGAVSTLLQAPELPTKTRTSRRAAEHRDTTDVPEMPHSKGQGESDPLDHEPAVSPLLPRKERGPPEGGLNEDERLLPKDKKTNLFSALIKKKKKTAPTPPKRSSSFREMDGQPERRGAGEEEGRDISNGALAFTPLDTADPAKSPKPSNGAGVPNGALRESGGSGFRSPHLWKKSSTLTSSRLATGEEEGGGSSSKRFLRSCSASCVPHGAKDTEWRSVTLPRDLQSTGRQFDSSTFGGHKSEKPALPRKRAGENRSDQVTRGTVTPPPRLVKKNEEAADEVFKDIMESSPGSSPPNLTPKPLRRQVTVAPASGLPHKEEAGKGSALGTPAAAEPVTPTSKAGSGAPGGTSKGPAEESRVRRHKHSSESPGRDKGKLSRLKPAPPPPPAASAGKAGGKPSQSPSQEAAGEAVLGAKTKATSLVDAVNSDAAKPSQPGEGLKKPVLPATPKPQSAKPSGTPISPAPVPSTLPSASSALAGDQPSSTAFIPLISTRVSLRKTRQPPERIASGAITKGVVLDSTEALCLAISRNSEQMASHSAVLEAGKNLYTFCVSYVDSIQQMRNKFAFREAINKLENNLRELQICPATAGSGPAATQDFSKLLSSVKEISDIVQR
T3 sequence (P11274 whole entry, looked up, the tested form may be a part): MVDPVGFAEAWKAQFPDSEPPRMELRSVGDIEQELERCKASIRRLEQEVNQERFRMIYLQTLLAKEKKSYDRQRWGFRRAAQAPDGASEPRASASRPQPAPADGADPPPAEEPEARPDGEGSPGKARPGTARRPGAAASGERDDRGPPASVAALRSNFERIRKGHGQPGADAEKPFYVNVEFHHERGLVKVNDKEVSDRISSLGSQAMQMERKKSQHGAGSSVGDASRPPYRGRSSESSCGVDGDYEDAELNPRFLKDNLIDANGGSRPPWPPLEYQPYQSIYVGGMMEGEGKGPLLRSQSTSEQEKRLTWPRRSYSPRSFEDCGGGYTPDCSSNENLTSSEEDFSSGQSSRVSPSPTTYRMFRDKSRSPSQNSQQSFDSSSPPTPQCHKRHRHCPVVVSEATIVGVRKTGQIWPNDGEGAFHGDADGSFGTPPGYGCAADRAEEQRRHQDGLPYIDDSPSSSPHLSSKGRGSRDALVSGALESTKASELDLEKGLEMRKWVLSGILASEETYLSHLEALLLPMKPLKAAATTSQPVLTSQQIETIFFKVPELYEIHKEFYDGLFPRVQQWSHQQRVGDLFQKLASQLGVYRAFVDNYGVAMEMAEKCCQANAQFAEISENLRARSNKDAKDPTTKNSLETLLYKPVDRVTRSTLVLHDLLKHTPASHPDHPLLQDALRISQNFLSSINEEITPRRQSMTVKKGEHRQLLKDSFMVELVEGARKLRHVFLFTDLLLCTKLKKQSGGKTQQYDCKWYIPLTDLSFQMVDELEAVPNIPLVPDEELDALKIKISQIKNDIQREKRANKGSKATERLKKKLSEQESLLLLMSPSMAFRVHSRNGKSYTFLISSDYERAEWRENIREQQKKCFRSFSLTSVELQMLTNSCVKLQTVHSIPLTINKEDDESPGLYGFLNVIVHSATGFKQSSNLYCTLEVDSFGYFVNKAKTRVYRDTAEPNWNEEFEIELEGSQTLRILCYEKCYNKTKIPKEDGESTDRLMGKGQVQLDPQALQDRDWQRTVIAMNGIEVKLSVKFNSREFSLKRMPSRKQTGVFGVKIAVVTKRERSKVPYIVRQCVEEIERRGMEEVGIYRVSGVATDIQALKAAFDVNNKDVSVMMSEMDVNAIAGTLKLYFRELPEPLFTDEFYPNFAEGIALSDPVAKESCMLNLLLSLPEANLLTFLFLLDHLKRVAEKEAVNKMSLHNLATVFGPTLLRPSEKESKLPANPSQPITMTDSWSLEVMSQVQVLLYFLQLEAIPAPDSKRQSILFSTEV
How it was run: (§1)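 KU812, K562 and MEG-01 cells were exposed to compound at the indicated concentrations for 1 h. Whole-cell lysates were then analysed by Western blot for phosphorylated signaling proteins.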

[9] = target: T3, Bcr/Abl fusion protein (Homo sapiens); assay: Inhibition of BCR/ABL in human K562 cells assessed as downregulation of Stat5 phosphorylation at […] site after 1 hr by immunoblotting method; type: cell-based; how it was run: as §1
[10] = target: T3, Bcr/Abl fusion protein (Homo sapiens); assay: Inhibition of BCR/ABL in human KU812 cells assessed as downregulation of Stat5 phosphorylation at […] site after 1 hr by immunoblotting method; type: cell-based; how it was run: as §1
[11] = target: T3, Bcr/Abl fusion protein (Homo sapiens); assay: Inhibition of BCR/ABL in human MEG01 cells assessed as downregulation of CrkL phosphorylation at […] site after 1 hr by immunoblotting method; type: cell-based; conditions: MEG-01; how it was run: as §1
[12] = target: T2, Proto-oncogene tyrosine-protein kinase Src; assay: Inhibition of SRC phosphorylation in human KU812 cells at 0.01 to 3 uM after 1 hr by immunoblotting method; type: cell-based
How it was run: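 Cells were treated for 1 h at the indicated concentrations. Whole-cell lysates were then analysed by Western blot for phosphorylation of signalling proteins in the BCR-ABL pathway.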

K562 [13] = assay: Induction of cell cycle arrest in human K562 cells assessed as accumulation at G0/G1-phase after 12 hrs by propidium iodide/RNase staining based flow cytometry; type: functional
KU812 cell line = assay: Induction of cell cycle arrest in human KU812 cells assessed as accumulation at G0/G1-phase after 12 hrs by propidium iodide/RNase staining based flow cytometry; type: functional
MEG-01 [14] = assay: Induction of cell cycle arrest in human MEG01 cells assessed as accumulation at G0/G1-phase after 12 hrs by propidium iodide/RNase staining based flow cytometry; type: functional
K562 [15] = assay: Induction of apoptosis in human K562 cells assessed as increase in cleaved PARP level at 100 nM after 48 hrs by immunoblotting method; type: functional, cell-based
MEG-01 [16] = assay: Induction of apoptosis in human MEG01 cells assessed as increase in cleaved PARP level at 100 nM after 48 hrs by immunoblotting method; type: functional, cell-based
K562 [17] = assay: Induction of apoptosis in human K562 cells assessed as increase in cleaved caspase3 level at 100 nM after 48 hrs by immunoblotting method; type: functional, cell-based
MEG-01 [18] = assay: Induction of apoptosis in human MEG01 cells assessed as increase in cleaved caspase3 level at 100 nM after 48 hrs by immunoblotting method; type: functional, cell-based
[19] = Half life in Sprague-Dawley rat at 1 mg/kg, iv; type: ADME, organism-based; conditions: in vivo
[20] = Cmax in Sprague-Dawley rat at 1 mg/kg, iv; type: ADME, organism-based; set-up: dose 1 mg/kg, route intravenous; conditions: in vivo
[21] = AUC(0 to t) in Sprague-Dawley rat at 10 mg/kg, po; type: ADME, organism-based; conditions: in vivo
[22] = Apparent volume of distribution in Sprague-Dawley rat at 1 mg/kg, iv; type: ADME, organism-based; conditions: in vivo, read-out: Vd(app)
[23] = Apparent clearance in Sprague-Dawley rat at 1 mg/kg, iv; type: ADME, organism-based; conditions: in vivo, read-out: CL(app) (converted)
[24] = Mean residence time (0 to infinity) in Sprague-Dawley rat at 10 mg/kg, po; type: ADME, organism-based; conditions: in vivo
K562 [25] = assay: Antitumor activity against human K562 cells xenografted in nu/nu mouse assessed as tumor growth inhibition at 50 mg/kg/day, qd administered through oral gavage measured after 16 days; type: functional; conditions: 384 h, read-out: TGI
How it was run: (§2)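 Female nu/nu mice bore established K562 xenografts and received daily oral dosing at 25.0 or 50.0 mg/kg/d, or vehicle, starting when tumors reached 200 to 400 mm3, for 16 days. Groups had 5 animals; data are mean ± SEM. Tumor size and body weight were normalized to initial values, and final tumor weight was recorded. Tumor tissue was stained with HE, Ki-67 and TUNEL.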

K562 [26] = assay: Induction of apoptosis in human K562 cells xenografted in nu/nu mouse at 25 and 50 mg/kg/day, qd administered through oral gavage measured after 16 days by TUNEL staining-based assay; type: functional, organism-based; how it was run: as §2
[27] = system: Mast/stem cell growth factor receptor Kit (Homo sapiens), P10721 [L576P]; assay: Inhibition of partial length human KIT L576P mutant expressed in bacterial expression system assessed as residual activity at 1 uM relative to control
[28] = target: T1, Epithelial discoidin domain-containing receptor 1; assay: Inhibition of partial length human wild type DDR1 expressed in bacterial expression system assessed as residual activity at 1 uM relative to control
[29] = target: Tyrosine-protein kinase HCK (Homo sapiens) (UniProt P08631); assay: Inhibition of full length human wild type HCK expressed in bacterial expression system assessed as residual activity at 1 uM relative to control
Sequence of Tyrosine-protein kinase HCK (Homo sapiens) (P08631 2-526 limits assumed): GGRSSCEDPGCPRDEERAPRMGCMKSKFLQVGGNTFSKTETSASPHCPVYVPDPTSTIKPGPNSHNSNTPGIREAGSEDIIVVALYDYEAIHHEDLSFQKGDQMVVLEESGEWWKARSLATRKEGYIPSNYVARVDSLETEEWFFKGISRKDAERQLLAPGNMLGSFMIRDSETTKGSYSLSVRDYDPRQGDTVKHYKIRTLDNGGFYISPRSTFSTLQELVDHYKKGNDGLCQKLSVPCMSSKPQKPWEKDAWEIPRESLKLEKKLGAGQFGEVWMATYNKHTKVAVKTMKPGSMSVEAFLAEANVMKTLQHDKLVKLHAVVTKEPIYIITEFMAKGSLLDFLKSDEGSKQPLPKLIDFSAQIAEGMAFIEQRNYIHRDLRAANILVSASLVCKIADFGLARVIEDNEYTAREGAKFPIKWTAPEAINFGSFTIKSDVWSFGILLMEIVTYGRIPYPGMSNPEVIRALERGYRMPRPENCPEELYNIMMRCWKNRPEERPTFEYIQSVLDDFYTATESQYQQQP

[30] = target: Transcription factor ETV6/Tyrosine-protein kinase ABL1 (Homo sapiens) (UniProt P00519+P41212); conditions: BaF3
Sequence of Transcription factor ETV6/Tyrosine-protein kinase ABL1 (Homo sapiens) (P00519 whole entry, looked up, the tested form may be a part): as the sequence (P00519 whole entry, looked up, the tested form may be a part) above
Sequence of Transcription factor ETV6/Tyrosine-protein kinase ABL1 (Homo sapiens) (P41212 whole entry, looked up, the tested form may be a part): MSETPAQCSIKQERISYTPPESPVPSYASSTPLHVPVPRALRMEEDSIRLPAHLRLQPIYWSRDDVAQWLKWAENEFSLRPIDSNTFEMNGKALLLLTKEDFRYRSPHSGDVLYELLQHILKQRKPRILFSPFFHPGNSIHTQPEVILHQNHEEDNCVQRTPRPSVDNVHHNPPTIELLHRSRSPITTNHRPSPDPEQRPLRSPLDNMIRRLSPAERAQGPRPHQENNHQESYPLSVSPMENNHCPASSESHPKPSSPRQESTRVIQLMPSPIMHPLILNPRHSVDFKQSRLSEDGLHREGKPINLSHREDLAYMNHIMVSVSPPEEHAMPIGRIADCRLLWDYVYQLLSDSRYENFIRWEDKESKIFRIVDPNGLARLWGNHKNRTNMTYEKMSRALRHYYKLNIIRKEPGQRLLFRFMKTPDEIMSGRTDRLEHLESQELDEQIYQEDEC

[31] = system: Bcr/Abl fusion protein (Homo sapiens), P00519+P11274 [F317L]; conditions: BaF3
BaF3 [32] = conditions: Homo sapiens
[33] = system: Bcr/Abl fusion protein (Homo sapiens), P00519+P11274 [M351T]; conditions: BaF3
[34] = target: T3, Bcr/Abl fusion protein (Homo sapiens); conditions: BaF3
BaF3 [35] = conditions: Homo sapiens; remark: listed apart in the source

`CNc1nc(Nc2ccc(C)c(N)c2)ncc1C(=O)Nc1cc(NC(=O)c2cccc(C(F)(F)F)c2)ccc1C` gave a GI50 at 72 h [1] of over 10 µM, an IC50 [2] of 0.292 µM and an IC50 [3] of 0.09 µM. For the same compound, the GI50 [4] was 0.025 µM, the GI50 [5] was over 10 µM and the GI50 (MV4-11) was 8 µM. It also gave a GI50 [6] of 0.016 µM, a GI50 (HEL) of over 10 µM and a GI50 at 72 h [7] of over 10 µM. For the same compound, the inhibition [8] was “Active”, the inhibition [9] was “Dose-dependent effect” and the inhibition [10] was “Dose-dependent effect”. The inhibition [11] was “Dose-dependent effect”, the inhibition [12] was “inactive” and the Activity (K562 [13]) was “Dose-dependent effect”. For the same compound, the Activity (KU812 cell line) was “Dose-dependent effect”, the Activity (MEG-01 [14]) was “Dose-dependent effect” and the Activity (K562 [15]) was “Active”. The Activity (MEG-01 [16]) was “Active”, the Activity (K562 [17]) was “Active” and the Activity (MEG-01 [18]) was “Active”. It also gave a half-life [19] of 2.82 h, a Cmax [20] of 2.4 µg/mL and an AUC(0-t) [21] of 1.72 µg·h/mL. It also gave a Vd [22] of 6.03 L/kg, a clearance [23] of 1.54 L/h/kg and an MRT inf [24] of 5.51 h. The inhibition in vivo at 50 mg/kg/day (K562 [25]) was 48.3%, the Activity (K562 [26]) was “Active” and the Activity [27] was 0.8%. The Activity [28] was 0%, the Activity [29] was 0.7% and the GI50 [30] was 0.053 µM. It also gave a GI50 [31] of 0.045 µM, a GI50 (BaF3 [32]) of 0.073 µM and a GI50 [33] of 0.045 µM. For the same compound, the GI50 [34] was 0.44 µM and the GI50 (BaF3 [35]) was 9.25 µM.
